Test results as given in PMC7717452 (Journal of Enzyme Inhibition and Medicinal Chemistry, 2020).
Several values for one entry are separate records, joined by “and”; a condition that tells them apart may be missing. Identical values can stand only once. Like-named read-outs stand apart in the source and are kept apart here. Blank lines part the entries; values can stand above or below the compound they belong to.

Assays:
[1] = tested on: L. infantum amastigotes (WT and sKO); assay: Intracellular low molecular mass thiols, amastigotes in J774 macrophages; type: cell-based, Leishmania infantum; details: 1 µM, 24 h, vs non-treated control
Summary of the method: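 J774 macrophages at 50% confluence were infected with stationary-phase L. infantum WT or single knockout promastigotes (1:40) for 2 h at room temperature, then 22 h at 37 °C. After washing, cells were treated or not with 1 µM test compound for 24 h. Thiols were reduced with NaBH4, labelled with monobromobimane, then separated by C18 HPLC against standards. Non-infected macrophage GSH was subtracted, and values are fold-change versus non-treated. At least duplicates; t-test.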

[2] = molecular target: T1, LiTryS (Leishmania infantum trypanothione synthetase) (Leishmania infantum, UniProt A4I2Z3); assay: TryS activity end-point assay; type: biochemical; details: for IC50: ± 2σ, ∼30 assumed for 50 ± 5% inhibition at 30 µM
T1 sequence (A4I2Z3 1-652): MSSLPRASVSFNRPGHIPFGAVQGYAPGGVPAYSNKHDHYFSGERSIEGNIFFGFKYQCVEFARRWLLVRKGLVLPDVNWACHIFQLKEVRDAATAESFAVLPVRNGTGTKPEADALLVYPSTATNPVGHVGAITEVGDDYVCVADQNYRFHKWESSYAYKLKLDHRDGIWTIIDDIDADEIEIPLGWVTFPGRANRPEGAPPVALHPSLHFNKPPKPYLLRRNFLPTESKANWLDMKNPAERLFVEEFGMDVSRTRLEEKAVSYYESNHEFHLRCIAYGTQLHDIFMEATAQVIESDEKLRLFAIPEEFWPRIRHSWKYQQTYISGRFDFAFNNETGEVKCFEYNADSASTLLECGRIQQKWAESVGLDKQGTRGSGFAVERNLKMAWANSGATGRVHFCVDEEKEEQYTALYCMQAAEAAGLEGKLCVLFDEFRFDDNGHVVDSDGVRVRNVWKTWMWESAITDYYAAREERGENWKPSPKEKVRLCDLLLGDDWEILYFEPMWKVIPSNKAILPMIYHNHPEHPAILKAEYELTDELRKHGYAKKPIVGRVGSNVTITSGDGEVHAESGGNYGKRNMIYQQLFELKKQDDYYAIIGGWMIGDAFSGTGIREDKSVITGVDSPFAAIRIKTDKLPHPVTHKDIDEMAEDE
Summary of the method: (§1)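 Recombinant TryS end-point assay in 100 mM HEPES pH 7.4 with 5 mM DTT, 10 mM MgSO4 and 0.5 mM EDTA. ATP was 150 µM and spermidine 2 mM. GSH was 0.25 mM for LiTryS, 0.05 mM for TbTryS and 0.57 mM for TcTryS. Enzyme started the reaction and BIOMOL Green stopped it after 15 min. A650 was read after 20 min at room temperature. Values were corrected with no-enzyme blanks and for compound interference with phosphate. At least quadruplicates; IC50 is given ± 2σn-1.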

LiTryS [3] = molecular target: T2, LiTryS (Leishmania infantum, UniProt A4I2Z3); assay: Kinetic assays for LiTryS; type: biochemical; details: double reciprocal plots
T2 sequence (A4I2Z3 1-652): T1 sequence (A4I2Z3 1-652)
Summary of the method: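 LiTryS in 100 mM HEPES pH 7.4, 10 mM MgSO4, 0.5 mM EDTA, 5 mM DTT at 28 °C. Enzyme-started, linear 15 min, colorimetric stop, A650 after 20 min. Variable GSH 100–3 µM (SP 13 mM, ATP 200 µM); ATP 200–6 µM (SP 13 mM, GSH 250 µM); SP 13–0.41 mM or GSP 250–7.8 µM (ATP 200 µM, GSH 250 µM).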

L. infantum amastigotes = assay: Macrophage infection assay, L. infantum amastigotes; type: cell-based, Leishmania infantum; details: for SI, L. infantum amastigotes: selectivity index, macrophage CC50 and amastigote EC50
Summary of the method: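 J774 macrophages on coverslips (1 × 10^5 cells/mL, DMEM with 1% FBS) were infected with stationary-phase L. infantum promastigotes (1:20) for 2 h at room temperature, then 22 h at 37 °C. After washing, test compound (10–0.01 µM, up to seven concentrations, at least duplicates, 1% DMSO) was added for 24 h at 37 °C. DAPI-stained infected cells were counted by microscopy relative to DMSO. EC50 came from a four-parameter sigmoid fit.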

[4] = tested on: Mouse macrophages from the cell line J774; assay: Cytotoxicity assay; type: cell-based; details: 24 h, non-infected J774
Summary of the method: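 J774 mouse macrophages were grown in DMEM with 10% FBS and penicillin/streptomycin at 37 °C in humidified 5% CO2. Cells were seeded at 6 × 10^4 cells/mL and exposed the next day for 24 h to test compound at 100 to 0.001 µM (200 µM for one compound). The WST-1 signal was read at A450. % cytotoxicity was calculated against DMSO-treated and untreated cells, and CC50 is given ± σn–1.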

[5] = tested on: L. infantum promastigotes (WT and TryS sKO); assay: Intracellular low molecular mass thiols, promastigotes; type: cell-based, Leishmania infantum; details: 7 µM, 24 h
Summary of the method: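 L. infantum promastigotes (MHOM MA67I7MAP263, WT or TryS single knockout) were seeded at 5 × 10^5/mL in RPMI at 28 °C with 7 µM test compound or 1% DMSO for 24 h. Thiols were reduced with 70 mM NaBH4 in 40 mM HEPES pH 8.0, labelled with 2 mM monobromobimane (70 °C, 3 min) and acid-extracted. They were separated by C18 HPLC against GSH/T(SH)2 standards (2.5–75 nmol), and peak areas are given as % of untreated WT. At least duplicates; unpaired t-test.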

TbTryS = molecular target: T3, TbTryS (Trypanosoma brucei brucei, UniProt Q8IEX1); assay: TryS activity end-point assay; type: biochemical
T3 sequence (Q8IEX1 1-627): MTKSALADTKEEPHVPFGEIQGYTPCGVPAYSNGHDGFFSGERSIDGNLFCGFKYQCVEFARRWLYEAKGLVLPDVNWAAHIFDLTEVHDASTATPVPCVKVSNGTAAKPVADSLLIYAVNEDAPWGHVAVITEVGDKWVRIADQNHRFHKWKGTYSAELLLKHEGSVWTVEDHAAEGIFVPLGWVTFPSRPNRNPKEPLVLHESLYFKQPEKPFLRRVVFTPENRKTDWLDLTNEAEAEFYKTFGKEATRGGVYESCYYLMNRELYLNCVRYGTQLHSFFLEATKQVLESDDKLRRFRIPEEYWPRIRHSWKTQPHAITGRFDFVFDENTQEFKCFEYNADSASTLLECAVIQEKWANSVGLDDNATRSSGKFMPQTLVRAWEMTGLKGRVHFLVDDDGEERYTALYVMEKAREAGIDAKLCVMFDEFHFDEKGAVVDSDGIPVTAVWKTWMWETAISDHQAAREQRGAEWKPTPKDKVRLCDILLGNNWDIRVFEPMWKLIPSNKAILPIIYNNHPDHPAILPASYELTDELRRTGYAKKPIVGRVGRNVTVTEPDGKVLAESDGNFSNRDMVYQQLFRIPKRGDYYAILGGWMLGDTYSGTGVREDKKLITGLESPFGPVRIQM
Summary of the method: as §1

[6] = tested on: L. braziliensis amastigotes; assay: Macrophage infection assay, L. braziliensis amastigotes; type: cell-based, Leishmania braziliensis; details: for SI, L. braziliensis amastigotes: selectivity index, macrophage CC50 and amastigote EC50
Summary of the method: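 J774 macrophages were plated on coverslips at 1 × 10^5 cells/mL in DMEM with 1% FBS. They were infected with stationary-phase L. braziliensis promastigotes (MHOM/BR/01/BA788; 1:20) for 2 h at room temperature, then 22 h at 35 °C. After washing, cells got test compound (5 or 10 µM, or 10–0.01 µM) in 1% DMSO for 24 h at 37 °C and 5% CO2. Cells were EtOH-fixed and DAPI-stained, and 100–200 macrophages were imaged. % infected cells is relative to DMSO.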

TcTryS = molecular target: T4, TcTryS (Trypanosoma cruzi, UniProt Q9GT49); assay: TryS activity end-point assay; type: biochemical; details: for IC50: IC50 value, TcTryS, ± 2σ, ~30 assumed for 50 ± 5% inhibition at 30 µM
T4 sequence (Q9GT49 1-647): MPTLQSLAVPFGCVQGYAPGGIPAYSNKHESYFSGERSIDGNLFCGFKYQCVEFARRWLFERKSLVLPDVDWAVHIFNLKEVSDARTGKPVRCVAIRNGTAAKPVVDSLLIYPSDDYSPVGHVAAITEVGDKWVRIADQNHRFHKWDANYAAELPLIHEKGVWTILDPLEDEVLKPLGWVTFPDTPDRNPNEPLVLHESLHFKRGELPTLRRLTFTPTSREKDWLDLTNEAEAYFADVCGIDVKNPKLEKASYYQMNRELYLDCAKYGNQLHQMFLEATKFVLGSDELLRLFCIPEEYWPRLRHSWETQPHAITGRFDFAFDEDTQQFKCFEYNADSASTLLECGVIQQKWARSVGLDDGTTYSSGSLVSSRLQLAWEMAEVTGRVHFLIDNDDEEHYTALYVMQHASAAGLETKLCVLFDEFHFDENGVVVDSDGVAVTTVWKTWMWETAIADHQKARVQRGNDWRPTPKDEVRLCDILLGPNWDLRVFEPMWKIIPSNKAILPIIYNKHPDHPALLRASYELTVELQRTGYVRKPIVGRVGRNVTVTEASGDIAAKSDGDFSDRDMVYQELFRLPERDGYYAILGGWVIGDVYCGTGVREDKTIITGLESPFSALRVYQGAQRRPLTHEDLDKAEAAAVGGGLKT
Summary of the method: as §1

LiTryS [7] = molecular target: T2, LiTryS; details: read-out: Ki, nucleotide-binding site of the enzyme; ADP; cited from earlier work
[8] = 30 µM, NA = not active (enzyme activity > 95%)

SMILES: Cl.O=C(CN1C(=O)Cc2c([nH]c3ccc(Br)cc23)-c2ccc(Cl)cc21)N1CCNCC1 [Compound 20]
GSH accumulation, WT amastigotes [1]: 16 fold | GSH accumulation, sKO amastigotes [1]: 10 fold | T(SH)2 depletion, WT amastigotes [1]: about 40% | T(SH)2 depletion, sKO amastigotes [1]: ~82% | IC50 ([2]; IC50 value, LiTryS): 0.3 µM | Inhibition mode with respect to ATP and GSH (LiTryS [3]; ATP or GSH variable): uncompetitive inhibition | Inhibition mode with respect to SP and GSP (LiTryS [3]; SP or GSP variable): competitive inhibition | SI, L. infantum amastigotes (L. infantum amastigotes): 9 | CC50 ([4]; read-out: CC50, macrophages): 8.1 ± 0.1 µM | T(SH)2 decrease, WT promastigotes ([5]; WT cells): 88% | T(SH)2 content, sKO promastigotes ([5]; sKO cells, detection limit 0.5 nmol T(SH)2/100 million cells): undetectable | IC50 (TbTryS; IC50 value, TbTryS, ± 2σ, ~30 assumed for 50 ± 5% inhibition at 30 µM): ~30 µM | % infection by L. braziliensis at 5 µM ([6]; 5 µM, 24 h, relative to infected non-treated macrophages): 15% and 15 ± 1 at 5 µM % | SI, L. braziliensis amastigotes [6]: ≥ 21

SMILES: O=C1Cc2c([nH]c3ccc(Br)cc23)-c2ccc(Cl)cc2N1 [Compound 1, 3-Chlorokenpaullone]
% TryS inhibition at 30 µM, LiTryS [2, 8]: inactive | % TryS inhibition at 30 µM, TcTryS (TcTryS; [8]): inactive | % cytotoxicity at 200 µM, macrophages ([4]; 200 µM): 0 at 200 µM % | % TryS inhibition at 30 µM, TbTryS (TbTryS; [8]): inactive

SMILES: C[C@@H]1[C@H](O)[C@@H](C)/C=C/C=C/C=C/C=C/C=C/C=C/C=C/[C@H](O[C@@H]2O[C@H](C)[C@@H](O)[C@H](N)[C@@H]2O)C[C@@H]2O[C@](O)(C[C@@H](O)C[C@@H](O)[C@H](O)CC[C@@H](O)C[C@@H](O)CC(=O)O[C@H]1C)C[C@H](O)[C@H]2C(=O)O [Amphotericin B, reference compound]
SI, L. infantum amastigotes (L. infantum amastigotes): 100 | SI, L. braziliensis amastigotes [6]: 59

SMILES: Nc1ncnc2c1ncn2[C@@H]1O[C@H](COP(=O)(O)OP(=O)(O)O)[C@@H](O)[C@H]1O [ADP]
Ki (LiTryS [7]): 90 µM

Second part, led by results:

IC50 ([2]; IC50 value, LiTryS): ~30 µM | IC50 (TcTryS): 25 µM
SMILES: CC(C)(C)OC(=O)NCCCCNC(=O)CN1C(=O)Cc2c([nH]c3ccc(Br)cc23)-c2ccc(Cl)cc21 [Compound 36]

IC50 ([2]; IC50 value, LiTryS): ~30 µM | IC50 (TcTryS): 20 µM
SMILES: CC(C)(C)OC(=O)N1CCN(CCNC(=O)CN2C(=O)Cc3c([nH]c4ccc(Br)cc34)-c3ccc(Cl)cc32)CC1 [Compound 34]

IC50 ([2]; read-out: IC50 value, LiTryS): 0.4 ± 0.1 µM | EC50 (L. infantum amastigotes; read-out: EC50, amastigotes L. infantum, intracellular amastigotes in J774, 24 h): 1 ± 0.5 µM
SMILES: CN1CCN(C(=O)CN2C(=O)Cc3c([nH]c4ccc(Br)cc34)-c3ccc(Cl)cc32)CC1 [Compound 21, 9-Bromo-3-chloro-5-[2-(4-methylpiperazin-1-yl)-2-oxoethyl]-7,12-dihydrobenzo[2,3]azepino[4,5-b]indol-6(5H)one]
% infection by L. braziliensis at 10 µM ([6]; 10 µM, 24 h, relative to infected non-treated macrophages): 65 ± 7% | SI, L. braziliensis amastigotes [6]: 5
